The values that follow come from PubChem BioAssay AID871 (The Scripps Research Institute Molecular Screening Center, 2007).

Screen size: about 190,000 compounds; about 1,800 (0.95%) were called active. This is one part of a sample in which actives are shown more often than they occur.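 The calls were made as follows: active = activation above the screen-wide mean of compound activation plus 3 SD (cut at about 130% in these data); inactive = the rest.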

A short description of the experiment: IL-6 driven STAT3 reporter potentiators, primary screen, U3A cells, luciferase, luminescence, MLSCN library (AID 871).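 Also: 0% = background luminescence of wells with medium and substrate only.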 Conditions: IL-6 STAT3-luciferase reporter, at 5.6 µM, stronger effect = higher value, 100% = signal with IL-6 EC80 alone. The essentials:
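Test system: human U3A cells carrying STAT3-luciferase construct; control set: IL-6-only wells as 100% reference; timing: compound pre-incubation 1 h before IL-6, then 6 h stimulation at 37 °C; also added: IL-6 stimulus at 33 ng/mL final; evaluation: % activation versus median of IL-6-stimulated wells; detection: reporter luminescence signal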
A general note: In a reporter assay the amount or activity of a reporter protein is the signal.
Consider `CN(C)S(=O)(=O)c1cccc(NC(=S)NCc2ccc3c(c2)OCO3)c1`, for which the activation (% of control) is 95.2% (inactive).
In the case of `O=C(CCn1c(=S)[nH]c2ccccc2c1=O)NCCCN1CCCC1=O`, the activation (% of control) is 98.6% (inactive).
`Cc1nc2scc(-c3cccs3)c2c(=O)n1N`: the activation (% of control) is 97.7% (inactive).
For the molecule `CC(C)NC(=O)C(=O)NCCCOC(C)C`, the activation (% of control) was 101% (inactive).
On to `Fc1cc(F)c2nc(Nc3nc4c(F)cccc4s3)sc2c1`, for which the activation (% of control) was 129% (inactive).
In the case of `Cc1ccc(OCc2n[nH]c(=S)n2-c2ccccc2)cc1` it was 105% (inactive); in that of `NC(=O)CC[C@@H]1NC(=O)[C@H](CO)NC(=O)c2cc([N+](=O)[O-])cc(I)c2NCC[C@@H](C(N)=O)NC1=O`, 95.5% (inactive); in that of `O=C(NCc1cccs1)C1CCN(S(=O)(=O)c2ccc(Cl)cc2)CC1`, 104% (inactive).
Consider `Cc1cccc(C(=O)N2CCc3c([nH]c4ccccc34)C2CC(C)C)n1` (stereo not given), for which the activation (% of control) is 145% (active).
With `S=c1[nH]nc(-c2cccs2)n1/N=C/c1cccs1`, the activation (% of control) is 109% (inactive).
As for `Cc1ccc2c(c1)c1ncnc(N3CCc4ccccc4C3)c1n2C`, the activation (% of control) is 133% (active).
Take `O=C(CN1C(=O)CC(c2ccccc2)S(=O)(=O)c2ccccc21)NC1CCCC1` (stereo not given): the activation (% of control) was 101% (inactive).
In the case of `COCC(=O)N=Nc1c(O)[nH]c2ccccc12` it was 92.2% (inactive).
For `CCn1c(SCC(=O)N/N=C/C=C/c2ccccc2[N+](=O)[O-])nnc1-c1ccccc1`, the activation (% of control) was 138% (active).
With `O=C(CC1NCCc2ccccc21)Nc1cccc(Cl)c1` (stereo not given), the activation (% of control) was 100% (inactive).
With `CCOC(=O)c1cnc2c(c(C)nn2CC)c1Cl`, the activation (% of control) is 107% (inactive).
In the case of `O=C(C1CCN(S(=O)(=O)Cc2ccccc2)CC1)N1CCCc2ccccc21` it was 136% (active); in that of `O=C(CSc1ncnc2scc(-c3ccccc3)c12)NCc1ccc2c(c1)OCO2`, 103% (inactive).
With `COc1ccc2nc(Nc3nc4cc5c(cc4s3)OCCO5)sc2c1` the figure was 93.3% (inactive); with `COc1ccc(OC)c2c1sc(=NC(=O)CN1C(=O)CCC1=O)n2C`, 101% (inactive).
With `Cc1cc(=O)n2[nH]c(-c3sccc3-n3c(C)ccc3C)cc2n1` the figure was 118% (inactive).
For `COc1ccc(Cl)cc1N(CC(=O)N1CCCCC1)S(C)(=O)=O`, the activation (% of control) was 99% (inactive).
Consider `Cn1c(=NC(=O)C2CC2)sc2cc(F)cc(F)c21`, for which the activation (% of control) is 135% (active).
Regarding `O=C(CSc1nn(-c2ccc(F)cc2)c(=S)s1)NC1CCS(=O)(=O)C1` (stereo not given), the activation (% of control) is 98.1% (inactive).
Consider `COc1ccc(-c2c3c(=O)n(C)c(=O)n(C)c3cn2-c2cccc(OC)c2)cc1`, for which the activation (% of control) is 154% (active).
With `COc1ccc(/C=C(\NC(=O)c2ccc(OCC(C)C)cc2)C(=O)OCc2ccco2)cc1` the figure was 111% (inactive); with `Cc1ccc2cc(C)c(N3CCC(C)CC3)nc2c1`, 86.1% (inactive).
Consider `CCCc1nnc(SCC(=O)N2C(C)CCCC2C)n1CC` (stereo not given), for which the activation (% of control) was 105% (inactive).
With `Cc1cc(/C=N/NC(=O)c2cccnc2)c(C)n1CC(C)C` the figure was 118% (inactive).
On to `Cc1cc(C(=O)NNC(=S)Nc2ccccc2C)cs1`, for which the activation (% of control) is 100% (inactive).
In the case of `O=C(Cc1c[nH]c2ccccc12)OCCOC(=O)Cc1c[nH]c2ccccc12`, the activation (% of control) is 136% (active).
Consider `CN1CCN(CCCCOc2ccccc2-c2ccccc2)CC1`, for which the activation (% of control) is 96.6% (inactive).
Consider `CCOc1ccc(N=Cc2c(O)n(-c3cccc(C)n3)c(=O)c3ccccc23)cc1`, for which the activation (% of control) is 78.3% (inactive).
Turning to `COc1cccc(NC(=O)c2ccc3c(SCC(=O)O)c4c(nc3c2)CCCC4)c1`, the activation (% of control) was 106% (inactive).
With `Cc1csc2ncc(C(=O)N(Cc3ccccc3)c3ccccn3)c(=O)n12` the figure was 144% (active); with `Cc1ccc(NC(=O)c2sc3nc(N)c(C#N)cc3c2N)cc1`, 100% (inactive); with `COc1ccc(C2C(C(C)=O)=C(O)C(=O)N2Cc2cccnc2)cc1` (stereo not given), 100% (inactive).
Regarding `COc1ccc(CC(=O)N[C@@H](CCSC)c2nc3ccccc3[nH]2)cc1`, the activation (% of control) is 96.5% (inactive).
With `Nc1ccc(OCC(O)C[n+]2ccc(CCS(=O)(=O)[O-])cc2)cc1` (stereo not given) the figure was 101% (inactive); with `COC(=O)c1[nH]c2ccccc2c1NS(=O)(=O)c1ccc(OC)cc1OC`, 149% (active); with `CCOC(=O)C1(Cc2cccc(OC)c2)CCN(Cc2csc(C(C)=O)c2)CC1`, 92.5% (inactive).
Consider `Cc1ccc(S(=O)(=O)C(C#N)c2nc3ccccc3nc2N2CCCC2)cc1C` (stereo not given), for which the activation (% of control) was 92.7% (inactive).
For the molecule `COc1ccc2nc(/N=C(\N)NC(=O)Nc3ccccc3)nc(C)c2c1`, the activation (% of control) is 100% (inactive).
With `Cc1c(Cl)cnc(NC(=O)COC(=O)c2ccc(S(=O)(=O)NCc3ccco3)cc2)c1Cl` the figure was 103% (inactive).
Regarding `CSc1ccccc1C(=O)NCc1ccccc1`, the activation (% of control) is 108% (inactive).
With `Cc1nnc(SCc2cccc(Cl)c2)n(N)c1=O` the figure was 88.9% (inactive); with `COc1ccc(C)cc1NC(=O)c1[nH]c(C)c(C(C)=O)c1C`, 147% (active); with `CCOC(=O)N1CCN(CC(=O)Nc2ccc(F)cc2)CC1`, 108% (inactive).
With `S=C(NCCc1ccccc1)N1CCn2cccc2C1c1ccncc1` (stereo not given) the figure was 103% (inactive); with `COc1ccccc1C(=O)NNC(=O)c1ccc(NC(=O)c2ccccc2)cc1`, 134% (active); with `COc1ccc(COC(=O)N/N=C(\C)CC(=O)Nc2ccc(Cl)cc2)cc1`, 101% (inactive).
In the case of `COc1ccc([N+](=O)[O-])cc1NC(=O)C(C)OC(=O)C1c2ccccc2Oc2ccccc21` (stereo not given) it was 106% (inactive); in that of `COc1cc(NS(=O)(=O)c2ccc(N/C=C(\C=O)c3nc4cc(Cl)ccc4o3)cc2)nc(OC)n1`, 159% (active); in that of `COc1ccc(OC)c(S(=O)(=O)Nc2ccccc2F)c1`, 96.8% (inactive).
In the case of `CCCn1c(C)cc(/C=C(\C#N)C(=O)OCC(=O)Nc2cc(OC)c(OC)c(OC)c2)c1C`, the activation (% of control) is 103% (inactive).
With `CN1C(=O)/C(=N/OC(=O)c2ccccc2Br)c2ccccc21` the figure was 100% (inactive).
In the case of `O=c1[nH]c(CSc2ncc(-c3ccc(F)cc3)n2Cc2ccco2)nc2ccccc12` it was 152% (active); in that of `CC(C)CNC(=O)COC(=O)/C=C/c1ccccc1[N+](=O)[O-]`, 145% (active).
With `COc1ccccc1-c1nnc(NC(=O)c2cccc(N3C(=O)CCC3=O)c2)o1` the figure was 116% (inactive); with `CN(C)C(=O)c1ccc2c(c1)C1C3CCC(C3)C1C(c1ccccc1)N2` (stereo not given), 91.5% (inactive).
`NS(=O)(=O)c1ccc(NC(=O)COC(=O)CCc2c[nH]c3ccccc23)cc1`: the activation (% of control) is 108% (inactive).
As to `COc1ccc(N2C(=O)CC(Nc3ccc(F)cc3)C2=O)c([N+](=O)[O-])c1` (stereo not given), the activation (% of control) is 92.9% (inactive).
With `O=C(CN1CCCC1)N1CCN(c2ccccc2)CC1`, the activation (% of control) was 104% (inactive).
As to `COc1cc(OC)cc(C(=O)N[C@H](C(=O)OCC(=O)NC(C)c2ccccc2)C(C)C)c1` (stereo not given in full), the activation (% of control) is 102% (inactive).
In the case of `CC(C)(C)c1ccc(NC(=O)COC(=O)CCc2nc3ccccc3c(=O)[nH]2)cc1` it was 95.4% (inactive); in that of `Cc1cc(NC(=O)CN2CCCC(C)C2)n(-c2nc3ccccc3s2)n1` (stereo not given), 113% (inactive).
With `CC1(C)CC(=O)CC2(C1)NCC(c1ccccc1Cl)c1c2[nH]c2ccccc12` (stereo not given) the figure was 105% (inactive).
With `COc1ccc(NC(=O)ON=C2c3ccccc3-c3ccccc32)cc1` the figure was 152% (active); with `CC(C)C(C)(C#N)NC(=O)CSc1nc2scc(-c3ccccc3)c2c(=O)[nH]1` (stereo not given), 108% (inactive).
`CCn1c(NC(=O)c2nn(C)cc2Br)nc2ccccc21`: the activation (% of control) was 96.8% (inactive).
In the case of `CC(=O)n1c(C=Nc2ccccc2)c(O)c2ccccc21` it was 134% (active); in that of `Cc1cc(O)cc(O)c1C(=O)Cc1cnn(-c2ccccc2)c1`, 92.8% (inactive).
As for `CCn1cc(C(=O)NCCCN2CCCCCC2)c(=O)c2cc(S(=O)(=O)N3CCc4ccccc4C3)ccc21`, the activation (% of control) is 108% (inactive).
With `COc1cccc(NC(=O)C(C)Oc2ccccc2)c1` (stereo not given) the figure was 97.5% (inactive).
Turning to `O=C1c2ccccc2NC(c2ccccc2O)N1NS(=O)(=O)c1ccccc1` (stereo not given), the activation (% of control) is 101% (inactive).
Regarding `O=C(NC1CCCCC1)N1CCc2[nH]c3ccccc3c2C1`, the activation (% of control) was 96% (inactive).
In the case of `Cc1cccc(CSc2nc3c(c(=O)n2C)SCC3)c1` it was 78.4% (inactive).
In the case of `CC(C)COP(=O)(c1ccc(N(C)C)cc1)C(Nc1ccccc1)c1cccnc1` (stereo not given) it was 106% (inactive).
In the case of `C/C(=N\c1nc2ccccc2n1C)c1cc(Cl)ccc1O` it was 137% (active); in that of `C/C(=C\c1ccco1)CN1CCC(N2CCC(C(=O)N3CCOCC3)CC2)CC1`, 110% (inactive); in that of `COc1nc(N=C(N)N)nc2c(C)cccc12`, 172% (active).
On to `O=[N+]([O-])c1cccc(Nc2c3ccccc3nc3ccccc23)c1`, for which the activation (% of control) was 109% (inactive).
For `NC1=NC(=O)C(Cc2cccc(Cl)c2Cl)S1` (stereo not given), the activation (% of control) was 98.2% (inactive).
Turning to `COC(=O)c1[nH]c2ccccc2c1NC(=O)CN1CCCc2ccccc21`, the activation (% of control) was 154% (active).
In the case of `COC(=O)c1c(-c2cccs2)csc1NC(=O)CSc1ncnc2sc(C)c(C)c12` it was 93.1% (inactive); in that of `O=C(CSc1nnc(-c2c[nH]c3ccccc23)o1)c1ccccc1`, 106% (inactive); in that of `CCOc1ccc(NS(=O)(=O)c2cc(C)c(C)cc2C)cc1`, 102% (inactive).
In the case of `CCCOc1ccccc1C1CC(=O)Nc2cc3c(cc21)OCO3` (stereo not given), the activation (% of control) was 66.4% (inactive).
In the case of `O=C(O)/C(=C/c1cccnc1)NC(=O)c1ccccc1` it was 107% (inactive); in that of `N#Cc1c(C(F)(F)F)cc(-c2ccccc2)nc1SCC(=O)N1CCOCC1`, 107% (inactive); in that of `COC(=O)c1ccc(CSc2nc3ccccc3c(=O)n2-c2cccc(OC)c2)o1`, 101% (inactive).
Consider `O=C(c1ccncc1)N1CCN(c2ccc3ccccc3n2)CC1`, for which the activation (% of control) was 90% (inactive).
For the molecule `COc1cc(NC(=S)NCc2ccco2)c(OC)cc1Cl`, the activation (% of control) was 95.6% (inactive).
With `NC(=O)CSc1c[nH]c2ccccc12` the figure was 143% (active).
On to `COc1ccccc1CN(C)c1nnnn1-c1ccccc1`, for which the activation (% of control) is 99.5% (inactive).
Take `COc1ccc(-n2c(=S)[nH]c3sc4c(c3c2=O)CCc2ccccc2-4)cc1`: the activation (% of control) was 112% (inactive).
In the case of `COc1ccc2c(CC(=O)OCC(=O)Nc3ccccc3[N+](=O)[O-])coc2c1`, the activation (% of control) is 110% (inactive).
In the case of `O=C(/C=C/c1ccccc1)Nc1nnc(SCC(=O)c2ccc3ccccc3c2)s1` it was 104% (inactive).
With `Cc1sc2ncnc(Sc3nc4ccccc4s3)c2c1C` the figure was 135% (active); with `COc1cc(NS(=O)(=O)c2ccc(NC(=O)c3ccc(S(=O)(=O)N4CCCCC4)cc3)cc2)ncn1`, 97.5% (inactive).
